# From PubChem
# An excerpt weighted towards active compounds, which were near 2.3% of everything screened.
# DNMT1 block – human DNMT1 methyltransferase inhibitors, primary screen, biochemical, molecular beacon, fluorescence, HinP1I cleavage, uHTS; actives 0.83% (n = 360,000); inhibition (reported as % activation of signal), % at 10 µM; DNA (cytosine-5)-methyltransferase 1 (Homo sapiens), P26358; in the data active = inhibition above about 50%
# Rpn11 inh – Rpn11 (PSMD14) deubiquitinase inhibitors, primary screen, biochemical, fluorescence polarization, uHTS; 26S proteasome non-ATPase regulatory subunit 14 (Homo sapiens), O00487; human 26S proteasome, Ub4-pepOG fluorescence polarization; 20S core pre-blocked with epoxomicin; inhibition, % at 20 µM; actives 0.59% (n = 360,000); AID 588493, 2011;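 active = inhibition at 20 µM, scaled to each plate's controls, above about 33%, limit read from the data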
# CSN inh – inhibitors of CSN-mediated cullin deneddylation, primary screen, biochemical, fluorescence polarization, uHTS; COP9 signalosome complex subunit 5 (Homo sapiens), Q92905; Purified CSN, SCF-Nedd8-OG deneddylation; inhibition, % at 12.5 µM; actives 0.38% (n = 360,000); AID 651999, 2013;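 active = pattern-corrected inhibition above about 35%, with an unprinted fluorescence ratio check between 0.5 and 1.5, limit read from the data, passing the limit was not always enough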
#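 test system = HEK293T-derived human Csn5 enzyme | amount = 0.24 nM Csn5 enzyme, final concentration | medium = Tris/NaCl/DTT buffer, pH 7.5 | schedule = 90 min reaction at room temperature | signal = FP | evaluation = inhibition of Csn5 cleavage, % | compound dosing = single dose of 12.5 µM compound with 0.25% DMSO | probe or stimulus = 10 nM SCFSkp2-Nedd8OG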
# SUMO1 PPI mod – modulators of SUMO1 protein-protein interactions, primary screen, biochemical, uHTS; inhibition, % at 20 µM; SUMO1 binding to a labelled peptide, TR-FRET, 1 h; AID 602429, 2012; actives 0.33% (n = 360,000); in the data active = inhibition above about 37%
# SKN-1 inh – suppressors of acrylamide-induced Pgst-4::GFP reporter in worms, primary screen, SKN-1 inhibitor project, whole organism, uHTS, GFP/RFP fluorescence ratio, strain VP596. actives 0.49% (n = 360,000). inhibition, % at 21.8 µM. C. elegans VP596 Pgst-4::GFP/RFP ratio, 24 h. AID 624304, 2012;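 active = interference check ratio from 0.5 to 1.5 plus GFP to RFP signal ratio inhibition reaching or exceeding a fixed threshold, cut at about 30% in these data, passing the limit was not always enough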
# MT1-MMP act inh – blockers of MT1-MMP proenzyme processing, primary screen, HT1080 RFP-PRO-GFP cells, GFP/RFP fluorescence. Matrix metalloproteinase-14 (Homo sapiens), P50281. GFP/RFP ratio fluorescence, overnight; percent of plate control window, DMSO zero. GFP/RFP ratio change, % at 20 µM. actives 0.061% (n = 360,000). AID 651647, 2012;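 active = GFP/RFP ratio change of at least 30% with cell ATP level not reduced by more than half and red fluorescence within 50% of control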
#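 system = RFP-PRO-GFP reporter HT1080 cells | dosing = 20 µM single dose, 1% DMSO | timing = overnight cell settling, then overnight compound exposure, 37 °C, 5% CO2 | read-out basis = GFP/RFP fluorescence ratio | controls = DMSO and RFP-L50D-GFP cell wells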
# Beacon interf DR – spectral interference with molecular beacon fluorescence, dose response, artefact control for DNMT1 inhibitor project, biochemical, fluorescent molecular beacon. shares compounds with DNMT1 block. spectral interference counter-screen. IC50, µM. 200 tested, under 10 active. AID 602382, 2012; call rule not given here
# DNMT1 inh conf – DNMT1 methyltransferase inhibitor retest, confirmation, biochemical, molecular beacon, fluorescence, single concentration | DNMT1 molecular beacon HinP1I cleavage | inhibition, % at 10 µM | shares compounds with DNMT1 block | actives 8% (n = 2,300);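 active = average inhibition of at least 30% in the single-concentration confirmation test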
# DNMT1 interf – counter-screen for DNMT1 inhibitors: spectral interference. shares compounds with DNMT1 block. DNMT1 molecular beacon spectral interference counterscreen, fluorescence 485/520. activation (fluorescence interference), % at 10 µM. actives 1% (n = 2,300). AID 602387;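 active = activation of at least 30% at 10 µM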;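 also: DNMT1 catalytic domain with a HinP1I cleavage step and a FAM/dabcyl DNA beacon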
# Hits are given with their value; – = inactive; · = not tested or not shown.
SMILES,DNMT1 block,Rpn11 inh,CSN inh,SUMO1 PPI mod,SKN-1 inh,MT1-MMP act inh,Beacon interf DR,DNMT1 inh conf,DNMT1 interf
COC(=O)c1sc(N2C(=O)c3oc4ccccc4c(=O)c3C2c2cccs2)nc1C (stereo unspecified),60,–,–,–,–,–,·,–,–
CCOc1ccc(/C=C(\C#N)C(=O)Nc2cccnc2)cc1,–,–,–,–,–,–,·,·,·
COc1cc(OC)c(OC)cc1/C=C1\CC(C)C/C(=C\c2cc(OC)c(OC)cc2OC)C1=O (stereo unspecified),–,·,–,–,–,–,·,·,·
CCNC(=O)C1(C)CCN(C(=O)CCc2ccccc2)C1 (stereo unspecified),–,–,–,–,–,–,·,·,·
CCOc1ccc(NC(=O)C2CCN(S(=O)(=O)CC)CC2)cc1,60,–,–,–,–,–,·,–,–
CN(CC(=O)Nc1ccccc1Cl)C(=O)COC(=O)c1ccc([N+](=O)[O-])s1,65.1,–,–,–,–,–,·,–,–
CCOC(=O)C1=C(C)N=c2sc(=Cc3ccc(OCC(=O)O)cc3)c(=O)n2C1c1ccc(Cl)cc1 (stereo unspecified),92,·,35,44,–,–,–,99,–
O=C(CCc1nc2ccccc2c(=O)[nH]1)Nc1nnc(SCc2ccccc2F)s1,77.1,–,–,–,–,–,·,–,–
